Assay [1] has as its target T1, Serotonin 3 (5-HT3) receptor (Rattus norvegicus, UniProt P35563+Q9JJ16).
T1 sequence (P35563 whole entry): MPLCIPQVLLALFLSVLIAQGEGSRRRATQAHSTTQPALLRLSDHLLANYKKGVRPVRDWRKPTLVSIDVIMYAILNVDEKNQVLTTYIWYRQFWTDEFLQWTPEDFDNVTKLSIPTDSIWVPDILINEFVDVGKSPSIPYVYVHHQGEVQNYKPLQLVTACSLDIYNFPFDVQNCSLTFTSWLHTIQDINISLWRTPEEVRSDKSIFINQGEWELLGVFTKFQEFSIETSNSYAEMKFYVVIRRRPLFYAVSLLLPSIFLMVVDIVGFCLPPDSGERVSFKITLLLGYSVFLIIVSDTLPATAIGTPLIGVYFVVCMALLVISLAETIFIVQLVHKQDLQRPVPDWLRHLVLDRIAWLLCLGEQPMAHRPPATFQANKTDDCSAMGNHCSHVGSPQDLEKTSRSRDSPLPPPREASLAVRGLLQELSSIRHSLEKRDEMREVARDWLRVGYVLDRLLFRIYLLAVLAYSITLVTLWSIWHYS
T1 sequence (Q9JJ16 whole entry): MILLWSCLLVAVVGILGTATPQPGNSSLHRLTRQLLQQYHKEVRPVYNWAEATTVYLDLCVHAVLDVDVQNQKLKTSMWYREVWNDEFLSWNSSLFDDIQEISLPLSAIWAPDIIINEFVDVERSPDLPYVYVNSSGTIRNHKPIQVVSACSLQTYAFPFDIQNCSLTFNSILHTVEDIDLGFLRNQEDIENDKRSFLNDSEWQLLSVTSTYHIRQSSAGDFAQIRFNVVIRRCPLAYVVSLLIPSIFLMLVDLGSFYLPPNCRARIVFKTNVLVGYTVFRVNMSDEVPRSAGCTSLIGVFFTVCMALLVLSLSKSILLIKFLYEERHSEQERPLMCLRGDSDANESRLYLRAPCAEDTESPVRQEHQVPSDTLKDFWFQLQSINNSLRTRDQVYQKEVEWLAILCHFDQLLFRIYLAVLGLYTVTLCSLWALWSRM
In words: Compound was evaluated for its binding affinity for 5-hydroxytryptamine 3 receptor by measuring displacement [3H]GR-65630 in rat cerebral cortex. Type of assay: tissue-based.

The target in assay [2] is T1, Serotonin 3 (5-HT3) receptor. In words: Compound was evaluated for its binding affinity for 5-hydroxytryptamine 3 receptor by measuring displacement of [3H]granisetron from rat cerebral cortex. The assay is classed as tissue-based. The gist of the method:
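Male Sprague-Dawley rat cerebral cortex homogenized in cold 50 mM HEPES pH 7.5, then washed three times by centrifugation (48000g, 4 °C); roughly 2.5 mg protein/mL. […] Filters were presoaked 2 h in 0.3% polyethylenimine. Nonspecific binding defined with 100 nM zacopride; bound counted by liquid scintillation.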
In general terms: Displacement assays read how much labelled ligand stays bound in the presence of the test substance.

Assay [3] concerns the target T2, Muscarinic acetylcholine receptor M2 (Rattus norvegicus, UniProt P10980).
T2 sequence (P10980 whole entry): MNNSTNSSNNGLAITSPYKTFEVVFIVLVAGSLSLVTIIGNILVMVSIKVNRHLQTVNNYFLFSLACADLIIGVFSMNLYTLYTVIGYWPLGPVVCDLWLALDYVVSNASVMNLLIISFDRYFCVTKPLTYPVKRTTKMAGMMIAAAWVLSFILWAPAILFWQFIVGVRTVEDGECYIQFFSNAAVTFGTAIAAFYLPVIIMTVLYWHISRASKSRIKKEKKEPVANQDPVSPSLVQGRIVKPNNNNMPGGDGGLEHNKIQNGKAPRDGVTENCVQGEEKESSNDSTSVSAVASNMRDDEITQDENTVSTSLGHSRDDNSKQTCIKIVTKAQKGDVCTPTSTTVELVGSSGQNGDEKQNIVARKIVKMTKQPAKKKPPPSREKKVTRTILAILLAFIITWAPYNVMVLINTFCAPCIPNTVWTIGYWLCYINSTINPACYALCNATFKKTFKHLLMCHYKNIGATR
Kind of assay: Compound was evaluated for its binding affinity for Muscarinic acetylcholine receptor M2 by measuring displacement of [3H]- NMS ligand from rat cardiac cells. The gist of the method: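 Adult rat cardiac cells homogenized 1:200 w/v in 50 mM sodium phosphate pH 7.4. Competition run with 0.2 nM [3H]NMS, 0.5 mg tissue and varying unlabeled ligand concentrations for 1 h at 37 °C. Bound separated by GF/C filtration. Atropine used for nonspecific binding.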

Assay [4] has as its target T3, Muscarinic acetylcholine receptor M1 (Rattus norvegicus, UniProt P08482).
T3 sequence (P08482 whole entry): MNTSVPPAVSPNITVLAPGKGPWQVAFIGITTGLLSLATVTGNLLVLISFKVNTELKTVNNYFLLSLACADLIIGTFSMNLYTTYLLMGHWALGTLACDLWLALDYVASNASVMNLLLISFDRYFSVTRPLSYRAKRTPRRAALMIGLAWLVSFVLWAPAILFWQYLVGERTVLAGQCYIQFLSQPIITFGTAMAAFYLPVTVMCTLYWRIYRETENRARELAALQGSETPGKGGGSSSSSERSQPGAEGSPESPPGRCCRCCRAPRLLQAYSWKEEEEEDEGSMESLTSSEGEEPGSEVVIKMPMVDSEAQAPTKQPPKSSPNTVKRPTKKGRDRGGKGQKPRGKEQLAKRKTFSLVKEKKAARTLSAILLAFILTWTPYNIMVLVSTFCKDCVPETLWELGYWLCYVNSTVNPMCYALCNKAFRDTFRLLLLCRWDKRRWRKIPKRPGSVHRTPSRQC
In words: Compound was evaluated for its binding affinity for Muscarinic acetylcholine receptor M1 by measuring displacement of [3H]- pirenzepine from rat hippocampus. The assay is classed as tissue-based. The gist of the method: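 Adult rat hippocampus homogenized 1:200 w/v in 50 mM Na/K phosphate pH 7.4 with 1 mM EDTA and 0.1 mM PMSF. 0.5 mg tissue competed against [3H]pirenzepine (0.7-1 nM) for 2 h 30 min at 25 °C. Bound separated by filtration on 0.3% polyethylenimine-treated GF/C filters. Atropine defined nonspecific binding.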

Assay [5] addresses T1, Serotonin 3 (5-HT3) receptor. In words: Compound was evaluated for its binding affinity for 5-hydroxytryptamine 3 receptor by measuring displacement [3H]GR-65630 in rat cerebral cortex. The assay is classed as tissue-based.
For assay [6], the target named is Serotonin (5-HT) receptor. Kind of assay: Potency was evaluated on rabbit heart serotonergic receptors. Further details: species or system Oryctolagus cuniculus.

Experimental findings from ChEMBL document CHEMBL1131455, “5-HT3 antagonists derived from aminopyridazine-type muscarinic M1 agonists” (J Med Chem, 1998) are described below.

With `Cn1cc(-c2noc(C3CN4CCC3CC4)n2)c2ccccc21` (configuration not stated), in assay [1], the IC50 (as a rule, the concentration that gives 50% inhibition) was determined as 0.0014 µM. In the case of `CN1CCN(c2nncc3ccccc23)CC1`, the IC50 in assay [2] came to 0.01 µM. Also, the results for the Ki in assay [3] and in assay [4] were 38 µM and 10 µM, respectively.

`CCN(CC)CCNC(=O)c1cc(Cl)c(N)cc1OC` [METOCLOPRAMIDE]: the Ki (usually the equilibrium dissociation constant of an inhibitor or competing ligand from its target) in assay [5] worked out at 0.348 µM. As to `O=C(OC1C2CC3CC1N2CC3=O)c1c[nH]c2ccccc12` (configuration not stated), the pA2 (usually the negative logarithm of the molar antagonist concentration that doubles the agonist concentration needed for the same response) in assay [6] was 9.8. `CN1CCN(c2ccc(-c3ccccc3)nn2)CC1`: in assay [2], the IC50 came to 0.425 µM. The Ki turned out to be 71 µM in assay [3] and 15.6 µM in assay [4]. Molecule `CN1[C@@H]2CC[C@H]1C[C@@H](OC(=O)c1c[nH]c3ccccc13)C2` [TROPISETRON] had a Ki in assay [5] of 0.0032 µM. Take `CN1CCN(c2nnc(-c3ccccc3)c3ccccc23)CC1`: the 50% inhibitory concentration (IC50) in assay [2] was found to be 0.37 µM. Moreover, the Ki in assay [3] was 116 µM; in assay [4], 13 µM. Take `CN1CCN(c2cc(-c3ccccc3)cnn2)CC1`: the IC50 in assay [2] was found to be 0.036 µM. In addition, the Ki in assay [3] was determined as 80 µM; in assay [4], 62 µM.

`CN1[C@@H]2CC[C@H]1C[C@@H](OC(=O)c1cc(Cl)cc(Cl)c1)C2` [BEMESETRON] had a Ki in assay [5] of 0.054 µM.
